For orientation: IC50 means the concentration needed to halve the response being measured. Low readings indicate higher potency, high ones lower potency. Usually EC50 stands for the midpoint of the concentration-response curve. What is called CC50 is the concentration at which the toxic effect on the cells reaches its halfway point. A higher CC50 goes with better tolerance by the cells.

The results in this text go back to ChEMBL document CHEMBL1132359, “Thiazolothiazepine inhibitors of HIV-1 integrase” (J Med Chem, 1999).

Test [1] addresses T1, Human immunodeficiency virus type 1 integrase (Human immunodeficiency virus 1, UniProt Q7ZJM1). In words: Inhibition of the 3'-end joining activity of HIV-1 integrase. Put shortly: (§1)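 Then 20 nM 5′-32P-labeled linear oligonucleotide substrate added and incubated a further 1 h. Products separated on denaturing 20% polyacrylamide/urea gel and quantified by phosphorimaging. IC50 read from a plot of percent inhibition versus concentration.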

In test [2] the target is T1, Human immunodeficiency virus type 1 integrase. Kind of test: Inhibition of the 3'-processing activity of HIV-1 integrase. The gist of the method: as §1
Test [3] has as its system CCRF-CEM. Kind of test: The compound was tested for inhibitory activity against HIV-1. The class given is functional, cell-based. As to conditions: Homo sapiens.
Test [4] concerns CCRF-CEM. In words: Tested for cytotoxicity in CEM cells. The class given is functional. The note with it: Homo sapiens.
The test system of test [5] is CCRF-CEM. Kind of test: The compound was tested for inhibitory activity against HIV-1 infected CEM cells. It counts as functional, cell-based. The note with it: Homo sapiens.
The test system of test [6] is CCRF-CEM. In words: The compound was tested for cytotoxicity against HIV-1 infected CEM cells. As to conditions: Homo sapiens. The class given is functional.

T1 sequence (Q7ZJM1 whole entry): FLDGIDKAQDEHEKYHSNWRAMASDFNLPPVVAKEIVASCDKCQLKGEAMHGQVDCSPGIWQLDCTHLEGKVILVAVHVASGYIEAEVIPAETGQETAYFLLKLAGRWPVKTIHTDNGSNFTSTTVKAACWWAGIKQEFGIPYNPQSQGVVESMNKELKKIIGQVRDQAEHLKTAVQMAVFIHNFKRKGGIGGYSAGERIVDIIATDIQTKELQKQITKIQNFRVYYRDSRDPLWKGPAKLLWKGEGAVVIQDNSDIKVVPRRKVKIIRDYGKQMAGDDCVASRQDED

Take `O=C1Sc2ccc(Br)cc2C(=O)N2CCSC12` (stereo unspecified): the concentration for half-maximal inhibition (IC50) in test [1] was 48 µM; in test [2] it was 58 µM.

Turning to `CN(C)Cc1ccc2n1Cc1ccccc1SC2c1ccc(F)cc1` (stereo unspecified), the IC50 in test [1] and in test [2] was above 1000 µM each time.

Turning to `CN1CCN(Cc2ccc3n2Cc2ccccc2SC3c2ccccc2)CC1` (stereo unspecified), the concentration for half-maximal inhibition (IC50) in test [1] and in test [2] was above 1000 µM each time.

Consider `CC(=O)OC1Sc2ccccc2C(=O)N2CCCC12` (stereo unspecified), for which the IC50 in test [1] and in test [2] was above 1000 µM in each case. In test [3], this compound gave an EC50 above 200 µM. Further, in test [4], the 50% cytotoxic concentration (CC50) was above 200 µM.

Consider `O=C1Sc2cc3ccccc3cc2C(=O)N2CCSC12` (stereo unspecified), for which the IC50 in test [1] was 47 µM; in test [2] it was 40 µM. Besides, the EC50 in test [3] is 60 µM. The compound further showed a CC50 in test [4] above 316 µM.

As to `COC1Sc2ccccc2C(=O)N2CCCC12` (stereo unspecified), the IC50 in test [1] and in test [2] was above 1000 µM each time. Further, the concentration for a half-maximal effect (EC50) in test [3] is above 200 µM. The same compound had a cytotoxic concentration (CC50) in test [4] above 200 µM.

In the case of `Cc1ccc2c(c1)C(=O)N1CCSC1C(=O)S2` (stereo unspecified), the figures for the IC50 in test [1] and in test [2] were 55 µM and 64 µM, respectively.

With `O=C1Sc2ccccc2C(=O)N2CCCCC12` (stereo unspecified), the IC50 worked out at 343 µM in test [1] and 406 µM in test [2]. Further, in test [3], the EC50 was above 200 µM. Further, the CC50 in test [4] is above 200 µM.

On to `O=C1Sc2ccccc2C(=O)N2C[S+]([O-])CC12` (stereo unspecified), for which the 50% inhibitory concentration (IC50) in test [1] amounted to 215 µM; in test [2], 200 µM.

For `O=C1c2ccccc2SC(O)C2CCCN12` (stereo unspecified), the concentration for half-maximal inhibition (IC50) in test [1] and in test [2] was above 1000 µM each time. In test [3], this compound displayed an EC50 above 200 µM. For the same compound, the CC50 in test [4] was above 200 µM.

For the compound `O=C1Sc2cc3ccccc3cc2C(=O)N2CSCC12` (stereo unspecified), the figures for the half-inhibitory concentration (IC50) in test [1] and in test [2] were 100 µM and 92 µM, respectively. The response in test [3] was half-maximal at 280 µM (EC50). Besides, in test [4], the 50% cytotoxic concentration (CC50) is above 316 µM.

Consider `O=C1Sc2ccccc2C(=O)N2COCC12` (stereo unspecified), for which the IC50 in test [1] and in test [2] was above 333 µM in each case.

Turning to `O=C1Sc2ccc(Cl)cc2C(=O)N2C[S+]([O-])CC12` (stereo unspecified), the IC50 in test [1] stood at 280 µM; in test [2] it was 260 µM.

For the compound `O=C1Sc2ccc(Cl)cc2C(=O)N2CCSC12` (stereo unspecified), the figures for the 50% inhibitory concentration (IC50) in test [1] and in test [2] were 120 µM and 151 µM, respectively. Besides, the 50% effective concentration (EC50) in test [3] was above 50 µM. This compound came in with a half-maximal cytotoxic concentration (CC50) in test [4] above 50 µM.

For the compound `COc1cc2c(cc1OC)C(=O)N1CCCC1CS2` (stereo unspecified), the IC50 in test [1] and in test [2] was above 1000 µM each time. The EC50 in test [3] was above 200 µM. Besides, the CC50 in test [4] was above 200 µM.

In the case of `COc1ccc2c(c1)C(=O)N1CSCC1C(=O)S2` (stereo unspecified), the half-maximal inhibitory concentration (IC50) in test [1] and in test [2] was 155 µM in each case. Also, in test [3], the EC50 is above 200 µM. The compound further gave a CC50 in test [4] above 200 µM.

As for `O=C1c2ccccc2SC(O)(c2ccccc2)C2CCCN12` (stereo unspecified), the IC50 in test [1] and in test [2] was above 1000 µM each time.

With `O=C1Sc2ccccc2C(=O)N2CSCC12` (stereo unspecified), the IC50 in test [1] was found to be 227 µM; in test [2], 208 µM. The compound also displayed a 50% effective concentration (EC50) in test [3] above 200 µM. Besides, the CC50 in test [4] was above 200 µM.

As for `O=C1c2ccccc2SCC2CSC(c3ccccc3)N12` (stereo unspecified), the IC50 in test [1] is 376 µM; in test [2], 372 µM.

Compound `O=C1Sc2ccccc2C(=O)N2CCSC12` (stereo unspecified) came in with a 50% effective concentration (EC50) in test [5] of 107 µM. This compound displayed a CC50 in test [6] above 200 µM. Besides, the half-inhibitory concentration (IC50) came out at 146 µM in test [1] and 110 µM in test [2].

Consider `COc1ccc2c(c1)C(=O)N1C[S+]([O-])CC1C(=O)S2` (stereo unspecified), for which the half-inhibitory concentration (IC50) in test [1] was found to be 142 µM; in test [2] it was 84.5 µM.

Consider `COc1cc2c(cc1OC)C(=O)N1CCCC1C(=O)S2` (stereo unspecified), for which the 50% inhibitory concentration (IC50) in test [1] and in test [2] was above 1000 µM in each case. In test [3], this compound registered a concentration giving a half-maximal response (EC50) above 200 µM. This compound also showed a cytotoxic concentration (CC50) in test [4] above 200 µM.

In the case of `O=C1Sc2ccccc2Cn2cccc21`, the IC50 in test [1] amounted to 300 µM; in test [2], 590 µM. The same compound yielded an EC50 in test [3] of 146 µM. Moreover, the CC50 in test [4] is above 200 µM.

Consider `Cc1ccc2c(c1)C(=O)N1CC[S+]([O-])C1C(=O)S2` (stereo unspecified), for which the IC50 in test [1] and in test [2] was 590 µM each time. The same compound had an EC50 in test [3] above 100 µM. The CC50 in test [4] is above 100 µM.

As to `O=C1Sc2cc([N+](=O)[O-])ccc2C(=O)N2CSCC12` (stereo unspecified), the IC50 was found to be 100 µM in test [1] and 90 µM in test [2]. The EC50 in test [3] is above 50 µM. The compound also had a half-maximal cytotoxic concentration (CC50) in test [4] above 50 µM.

With `CN1CCN(C2Sc3ccccc3C(=O)N3CCCC23)CC1` (stereo unspecified), the IC50 in test [1] and in test [2] was above 1000 µM throughout. The same compound came in with a concentration giving a half-maximal response (EC50) in test [3] above 125 µM. The CC50 in test [4] is above 125 µM.

For `Cc1ccc2c(c1)C(=O)N1CSCC1C(=O)S2` (stereo unspecified), the results for the IC50 in test [1] and in test [2] were 63 µM and 52 µM, respectively. The compound also showed a CC50 in test [4] of 35 µM.

For `O=C1Sc2ccc(Br)cc2C(=O)N2CSCC12` (stereo unspecified), the IC50 was determined as 74 µM in test [1] and 87 µM in test [2]. Also, the half-maximal effective concentration (EC50) in test [3] is above 200 µM. This compound registered a 50% cytotoxic concentration (CC50) in test [4] above 200 µM.

Turning to `COc1cc2c(cc1OC)C(=O)N1CSCC1C(=O)S2` (stereo unspecified), the concentration for half-maximal inhibition (IC50) worked out at 333 µM in test [1] and 670 µM in test [2]. The half-maximal effective concentration (EC50) in test [3] is above 50 µM. The compound further showed a 50% cytotoxic concentration (CC50) in test [4] above 50 µM.

In the case of `O=C1Sc2ccc(Cl)cc2C(=O)N2CSCC12` (stereo unspecified), the IC50 in test [1] was determined as 160 µM; in test [2], 158 µM. The compound also showed an EC50 in test [3] above 100 µM. This compound also had a CC50 in test [4] above 100 µM.

Turning to `CCOC(=O)C1Sc2ccccc2Cn2cccc21` (stereo unspecified), the IC50 in test [1] and in test [2] was above 1000 µM each time.
